Shown are actives, neighbours in structure and some others; about 5.2% of the full set was active somewhere.
ALR H2O2 inh = blocks human ALR sulfhydryl oxidase activity; inhibition, % (concentration not given with the values); P55789; purified ALR, DTT oxidation, H2O2 HRP-luminol luminescence; 290,000 tested, 3.8% active;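 active means mean replicate inhibition above about 79%, with every replicate also reaching it, limit read from the data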
Target sequence (P55789 whole entry, looked up): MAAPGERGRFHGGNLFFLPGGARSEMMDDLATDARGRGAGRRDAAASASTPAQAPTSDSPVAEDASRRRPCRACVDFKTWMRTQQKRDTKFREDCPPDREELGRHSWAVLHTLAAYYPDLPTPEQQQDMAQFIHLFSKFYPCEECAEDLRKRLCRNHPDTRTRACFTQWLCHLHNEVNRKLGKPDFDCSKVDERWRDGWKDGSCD
NS3 helicase inh = inhibitors of Hepatitis C virus NS3 helicase | NS3 helicase DNA unwinding, Cy5 molecular beacon fluorescence | inhibition, % at 10.9 µM | 290,000 tested, 0.56% active;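 active means inhibition above the mean of all tested compounds plus 3 SD, set per campaign, cut at about 35% in these data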;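 further: 0% = DMSO wells and 100% = thioflavine S control wells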
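assay system = NS3 helicase fragment of HCV | buffer or medium = MOPS pH 6.5, MgCl2, DTT, Tween20, BSA | timing = 60 min unwinding reaction at 25 °C after ATP addition | signal = Cy5 beacon fluorescence read at start and 1 h | read-out basis = % inhibition of unwinding | control set = low DMSO, high thioflavine S at 110 µM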
ZTA counter = blocks Epstein-Barr virus ZTA, an EBNA-1 counter-screen. P03206. ZTA-DNA binding, fluorescence polarization. inhibition, % at 11 µM. 320,000 tested, 0.15% active. AID 2234; in the data active means inhibition above about 33%
Target sequence (P03206 whole entry, looked up): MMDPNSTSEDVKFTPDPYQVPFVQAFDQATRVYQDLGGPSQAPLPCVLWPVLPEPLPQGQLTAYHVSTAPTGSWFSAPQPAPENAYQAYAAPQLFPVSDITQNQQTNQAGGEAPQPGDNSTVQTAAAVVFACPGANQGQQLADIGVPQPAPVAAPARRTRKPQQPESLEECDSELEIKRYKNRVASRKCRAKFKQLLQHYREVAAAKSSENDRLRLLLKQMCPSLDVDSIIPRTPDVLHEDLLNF
EBNA-1 inh = blocks EBNA-1 binding to DNA; inhibition, % at 14.8 µM; 300,000 tested, 0.34% active; EBNA-1 DNA binding, fluorescence polarization; AID 1950; in the data active means inhibition above about 28%
PfM18AAP inh = PfM18AAP enzyme inhibition; 290,000 tested, 1.2% active; AID 1822; inhibition, % at 7.35 µM; recombinant PfM18AAP, H-Glu-NHMec fluorogenic cleavage;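 active means inhibition above the campaign mean inhibition over all tested compounds plus 3 SD, cut at about 28% in these data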;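 further: 0% = plate median of test compound wells and 100% = 2 mM ZnCl2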
core dimer inh = HCV core protein dimerization inhibition; 300,000 tested, 0.33% active; inhibition, % at 5 µM; TR-FRET GST/Flag-core106 dimerization, 1536-well;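 active means inhibition above the mean of all tested compounds plus 3 SD, set per screening campaign, cut at about 45% in these data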
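System: GST-tagged and Flag-tagged HCV core protein residues 1-106 / Input: core106 proteins, GST 13.5 nM and Flag 17 nM / Buffer or medium: KF-containing HEPES buffer, pH 7.45, DTT, CHAPS, BSA / Probe or stimulus: Eu-anti-GST and XL665-anti-Flag labelled anti-tag antibodies / Schedule: 4 h, 22.5 °C incubation / Technique: TR-FRET 671 and 617 nm emission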
The depositor's hits bear a star.

How did CC1C(=O)N2CCCc3cc(NC(=O)C(=O)NCc4ccccn4)cc1c32 (stereo not drawn) do in these assays?
ALR H2O2 inh: -8; ZTA counter: -5; EBNA-1 inh: -3; core dimer inh: -2

Results for Cc1cccc(N2CSC3=C(C#N)C(c4ccc(C)o4)CC(=O)N3C2)c1 (stereo not drawn) ?
ALR H2O2 inh: 99*; NS3 helicase inh: 20; ZTA counter: 13; EBNA-1 inh: 2; PfM18AAP inh: 33*; core dimer inh: 84*

How did CCc1cc(C(=O)NCC(c2ccco2)N2CCCCC2)sc1C (stereo not drawn) do in these assays?
ALR H2O2 inh: 32; ZTA counter: 2

Results for Cc1sc(NC(=O)CCCC(=O)O)c(C#N)c1C ?
ALR H2O2 inh: 9; NS3 helicase inh: 7; ZTA counter: -6; EBNA-1 inh: 0; PfM18AAP inh: 30*; core dimer inh: 1

What do the screens show for `CCn1c2ccccc2c2cc(NC(=O)c3ccccc3-c3ccccc3C(=O)O)ccc21`?
ALR H2O2 inh: 98*; NS3 helicase inh: -25; ZTA counter: 3; EBNA-1 inh: -7; PfM18AAP inh: -3; core dimer inh: 12

What do the screens show for `CCOC(=O)c1csc(NC(=O)CSc2nnnn2CC)n1`?
ALR H2O2 inh: 99*; NS3 helicase inh: 3; ZTA counter: -5; EBNA-1 inh: 5; PfM18AAP inh: 6; core dimer inh: -11

How did COc1cc(/C=N/NC(=O)CCOc2ccccc2C)cc(Br)c1O do in these assays?
ALR H2O2 inh: 97*; NS3 helicase inh: -26; ZTA counter: 4; EBNA-1 inh: -3; PfM18AAP inh: 9; core dimer inh: -12

What do the screens show for `COC(CNC(=O)CN1CCN(Cc2ccccc2F)C1=O)OC`?
NS3 helicase inh: -2; ZTA counter: -2; EBNA-1 inh: -18; PfM18AAP inh: -6; core dimer inh: -7

Results for O=[N+]([O-])c1cc(S(=O)(=O)C(F)(F)F)ccc1Sc1nc2ccccc2[nH]1 ?
ALR H2O2 inh: 91*; NS3 helicase inh: -2; ZTA counter: -16; EBNA-1 inh: -3; PfM18AAP inh: -7; core dimer inh: -4

What do the screens show for `CCN(CC)c1ccc(N=Nc2nn(C)c(C)c2[N+](=O)[O-])cc1`?
ALR H2O2 inh: 15; NS3 helicase inh: 0; ZTA counter: -5; EBNA-1 inh: 5; PfM18AAP inh: 4; core dimer inh: -37

What do the screens show for `Cc1ccc(S(=O)(=O)N2CCN(C(=O)CN3C(=O)c4ccccc4C3=O)CC2)c(C)c1`?
ALR H2O2 inh: -1; ZTA counter: -1

What do the screens show for `CCN(C(=O)CSc1nnc(-c2ccc3c(c2)OCO3)o1)C1CCS(=O)(=O)C1` (stereo not drawn)?
ZTA counter: 4

What do the screens show for `Cn1c(=O)c2c(ncn2CC(=O)OCC(=O)Nc2ccc(F)cc2F)n(C)c1=O`?
ZTA counter: 1

What do the screens show for `Cc1cnn(CCC(=O)NNC(=S)Nc2ccc(F)cc2)c1`?
ALR H2O2 inh: 82*; NS3 helicase inh: 0; ZTA counter: -11; EBNA-1 inh: -11; PfM18AAP inh: 12; core dimer inh: 0

How did Cc1ccc(C(C2=C(O)CC(C)(C)CC2=O)C2C(=O)CC(C)(C)CC2=O)s1 (stereo not drawn) do in these assays?
ALR H2O2 inh: 98*; NS3 helicase inh: 3; ZTA counter: 2; EBNA-1 inh: -11; PfM18AAP inh: 11; core dimer inh: -3

What do the screens show for `COc1ccc(NCc2nnc(SCC(=O)Nc3cccc(C)c3)o2)cc1`?
ALR H2O2 inh: 99*; NS3 helicase inh: -4; ZTA counter: 13; EBNA-1 inh: 8; PfM18AAP inh: 1; core dimer inh: 14

What do the screens show for `Cc1cc(C)c2nc(-c3ccccn3)cc(C(=O)NCc3ccco3)c2c1`?
ALR H2O2 inh: 89*; NS3 helicase inh: 19; ZTA counter: 15; EBNA-1 inh: 0; PfM18AAP inh: 4; core dimer inh: 69*

Results for CN(C)c1cccc(/C=C(\C#N)c2ccccc2)c1 ?
ALR H2O2 inh: 99*; NS3 helicase inh: -7; ZTA counter: -14; EBNA-1 inh: 4; PfM18AAP inh: -1; core dimer inh: -5

How did CC(C)C[C@H](NC(=O)OC(C)(C)C)c1nnc(SCC(=O)Nc2ccc(Br)cc2)o1 do in these assays?
ALR H2O2 inh: -5; NS3 helicase inh: -7; ZTA counter: -14; EBNA-1 inh: -7; PfM18AAP inh: 1; core dimer inh: 3

How did COc1ccc(NC(=O)CSC2CC(=O)N(c3ccc4c(c3)OCCO4)C2=O)cc1 (stereo not drawn) do in these assays?
ALR H2O2 inh: 99*; NS3 helicase inh: -2; ZTA counter: -14; EBNA-1 inh: 5; PfM18AAP inh: -6; core dimer inh: 3

How did CC(=O)c1ccc(NC(=O)CCOc2cc(C)ccc2C)cc1 do in these assays?
ALR H2O2 inh: 4; NS3 helicase inh: -10; ZTA counter: -4; EBNA-1 inh: 10; PfM18AAP inh: 12; core dimer inh: 0

Results for COc1cc(C(=O)Oc2cccc(C(=S)N3CCOCC3)c2)cc(OC)c1OC ?
ALR H2O2 inh: -6; NS3 helicase inh: -4; ZTA counter: -10; EBNA-1 inh: 7; PfM18AAP inh: 8; core dimer inh: 4

Results for COc1ccc(NC2c3ccccc3C(=O)N2c2cccnc2)cc1Cl (stereo not drawn) ?
ALR H2O2 inh: 83*; NS3 helicase inh: 6; ZTA counter: 10; EBNA-1 inh: 13; PfM18AAP inh: 14; core dimer inh: 0

Results for Cc1ccc(C(=O)NCCSCc2ccc(Cl)cc2Cl)cc1[N+](=O)[O-] ?
ALR H2O2 inh: 89*; NS3 helicase inh: -8; ZTA counter: 1; EBNA-1 inh: 9; PfM18AAP inh: -7; core dimer inh: 8

Results for COc1cc(C2N=C(c3ccccc3)NO2)cc(Br)c1O (stereo not drawn) ?
ALR H2O2 inh: 98*; NS3 helicase inh: 18; ZTA counter: -6; EBNA-1 inh: 13; PfM18AAP inh: 7; core dimer inh: -6

Results for Cc1cc(C)nc(SCc2cc(=O)c(OC(=O)c3cc([N+](=O)[O-])ccc3Cl)co2)n1 ?
ALR H2O2 inh: 94*; NS3 helicase inh: 5; ZTA counter: 1; EBNA-1 inh: 2; PfM18AAP inh: 4; core dimer inh: 3

How did COc1cc2cc3c(N)c(C(=O)NCc4ccco4)sc3nc2cc1OC do in these assays?
ALR H2O2 inh: 3; NS3 helicase inh: 9; ZTA counter: -4; EBNA-1 inh: 6; PfM18AAP inh: 23; core dimer inh: -36

How did CC(Sc1nc2ccccc2s1)C(=O)NCc1ccc2c(c1)OCO2 (stereo not drawn) do in these assays?
ALR H2O2 inh: inconclusive; NS3 helicase inh: -18; ZTA counter: 8; EBNA-1 inh: -11; PfM18AAP inh: -10; core dimer inh: 4

Assay outcomes: PubChem BioAssay, several laboratories
